Data set [1] can be described thus: Acute toxicity in zebrafish embryo assessed as morphological changes by measuring bent tail at upto 160 uM measured after 96 hrs post fertilization. The settings on record: in vivo. Details: species or system Danio rerio. An outline of the steps:
(§1)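 Wild-type Danio rerio embryos were exposed in milli-Q water with compound dissolved in DMSO (≤0.25 v/v final). Controls were milli-Q water and water with DMSO. Embryos were held at 26.8 ± 1 °C and scored by inverted microscope at 24–96 hpf, after exposure at 160 µM, for bent spine, yolk sac edema, pericardial edema, short tail and bent tail.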

Data set [2] in a line: Acute toxicity in zebrafish embryo assessed as morphological changes by measuring yolk sac edema at upto 160 uM measured after 96 hrs post fertilization. Details: species or system Danio rerio. The settings on record: in vivo. An outline of the steps: as §1
A short description of data set [3]: Acute toxicity in zebrafish embryo assessed as morphological changes by measuring short tail at upto 160 uM measured after 96 hrs post fertilization. Details: species or system Danio rerio. The settings on record: in vivo. In outline:
as §1

Data set [4] is described as follows: Antioxidant activity assessed as DPPH radical scavenging activity after 30 mins by spectrophotometric analysis relative to control. Details: concentration or dose not given beside the values. Format: functional. An outline of the steps:
(§2)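 Ascorbic acid was the reference standard. For DPPH, 0.2 mM DPPH in methanol was kept in the dark, mixed with compound at 5–160 µM (DMSO stock), and incubated 30 min in the dark at room temperature, then A517 was read. %RSA = (Ac−As)/Ac×100. Triplicate runs; IC50 taken from the plot of % scavenging versus concentration.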

The nature of data set [5]: Antioxidant activity assessed as DPPH radical scavenging activity after 30 mins by spectrophotometric analysis. Format: functional. An outline of the steps: as §2
Data set [6] in a line: Acute toxicity in zebrafish embryo assessed as survival rate at 96 hrs post fertilization relative to control. Details: species or system Danio rerio; concentration or dose not given beside the values. The settings on record: in vivo. An outline of the steps: (§3)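 Lethality endpoints were coagulation and absence of heartbeat, checked by inverted microscope. Survival was compared with untreated embryos across three independent experiments; mean ± SD, ANOVA.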

The nature of data set [7]: Acute toxicity in zebrafish embryo assessed as morphological changes by measuring pericardial edema at upto 160 uM measured after 96 hrs post fertilization. The note with it: in vivo. Details: species or system Danio rerio. In outline: as §1
A short description of data set [8]: Antioxidant activity assessed as ABTS radical scavenging activity after 6 mins by spectrophotometric analysis relative to control. The class given is functional. Details: concentration or dose not given beside the values.
A short description of data set [9]: Acute toxicity in zebrafish embryo assessed as morphological changes by measuring bent spine at upto 160 uM measured after 96 hrs post fertilization. Details: species or system Danio rerio. The settings on record: in vivo. In outline: as §1
A short description of data set [10]: Acute toxicity in zebrafish embryo assessed as survival rate at 160 uM measured after 96 hrs post fertilization relative to control. Details: species or system Danio rerio. The note with it: in vivo. In outline: as §3
The nature of data set [11]: Acute toxicity in zebrafish embryo assessed as hatching rate at 20 to 160 uM measured after 48 hrs post fertilization relative to control. Details: species or system Danio rerio. The settings on record: in vivo, dose 20-160 µM. An outline of the steps: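 Controls were water and water with 0.5% DMSO. Incubation at 26.8 ± 1 °C, 20 embryos per well. Hatching scored over 0–96 hpf under an inverted microscope. Triplicate, three independent experiments; mean ± SD; ANOVA.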

Data set [12] in a line: Antioxidant activity assessed as ABTS radical scavenging activity after 6 mins by spectrophotometric analysis. Format: functional.
A short description of data set [13]: Acute toxicity in zebrafish embryo assessed as survival rate at 20 uM measured after 96 hrs post fertilization relative to control. Details: species or system Danio rerio. The settings on record: in vivo. An outline of the steps: as §3
Data set [14] can be described thus: Antioxidant activity assessed as ABTS radical scavenging activity after 30 mins by […]. In general terms: An ELISA detects its analyte on a solid surface through an enzyme-linked reagent.
A short description of data set [15]: Antioxidant activity assessed as ABTS radical scavenging activity after 30 mins by spectrophotometric analysis. The class given is functional.
Data set [16] is described as follows: Antioxidant activity assessed as DPPH radical scavenging activity after 20 mins by […]. The class given is functional.
The nature of data set [17]: Acute toxicity in zebrafish embryo assessed as morphological changes at upto 160 uM measured after 48 hrs post fertilization relative to control. Details: species or system Danio rerio. The settings on record: in vivo. In outline: as §1

pIC50: −log10 of the molar value. ≈ marks a conversion by molar mass, not a printed value. Bounds are passed on as bounds.

As usually defined, the pIC50 is the IC50 on a negative log10 scale, so that one unit is a factor of ten. As to `CCCCCCCCCCCC1=C(O)C(=O)C(Cc2cccc(Oc3ccccc3)c2)=C(O)C1=O`, the Activity entry in [1] is “Toxic”; in data set [2] it was “Toxic”; in [3] it was “Toxic”; in [4], 80%; in [7] it was “Toxic”; in data set [8], 80.2%. The values for the Activity entry in data set [9] and in data set [11] were “Toxic” and 75.66%, respectively. The pIC50 in data set [5] was 5.54; in [12] it was 5.63. Also, in [6] (read-out: Activity), the survival at 96 h was 70%. Also, the survival at 96 h, 160 µM in data set [10] amounted to 70%. Further, in data set [13], the survival at 96 h, 20 µM was found to be 52%.
As a reminder, the IC50 is the concentration that gives 50% inhibition. In the case of `CCCCCCCCCCCC1=C(O)C(=O)C=C(O)C1=O` [EMBELIN], the Activity entry was “Toxic” in data set [1]; “Toxic” in [2]; “Toxic” in data set [3]; 71.1% in data set [4]; “Toxic” in [7]; 75.1% in data set [8]. The Activity result in data set [9] is reported as “Toxic”; in data set [11] it was 75.66%. Also, the negative logarithm of the IC50 (pIC50) in data set [5] and in [12] was 5.51 throughout. Besides, the survival at 96 h in data set [6] (read-out: Activity) amounted to 70%. Moreover, the results for the IC50 in data set [14], in [15] and in [16] were 27.92 µg/mL (≈ 94.8 µM), 27.9 µg/mL (≈ 94.8 µM) and 0.23 µg/mL (≈ 0.781 µM), respectively. Besides, the survival at 96 h, 160 µM in data set [10] came out at 70%. In addition, in [13], the survival at 96 h, 20 µM is 52%.
`CCCCCCCCCCCC1=C(O)C(=O)C(Cc2ccccc2C)=C(O)C1=O`: the Activity was 80% in data set [4], 80.2% in [8], 75.66% in data set [11] and “Non-Toxic” in data set [17]. Moreover, the negative logarithm of the IC50 (pIC50) was 5.60 in data set [5] and 5.69 in [12]. Moreover, in [6] (read-out: Activity), the survival at 96 h was 70%. In addition, the survival at 96 h, 160 µM in data set [10] was 70%. Also, the survival at 96 h, 20 µM in data set [13] came to 52%.
On to `CCCCCCCCCCCC1=C(O)C(=O)C(Cc2cc(OC)c(OC)c(OC)c2)=C(O)C1=O`, for which the Activity in data set [4] is 80%; in data set [8], 80.2%; in data set [11], 75.66%; in [17], “Non-Toxic”. Moreover, the pIC50 in [5] was 5.53; in [12] it was 5.61. The survival at 96 h in [6] (read-out: Activity) was 70%. The survival at 96 h, 160 µM in data set [10] came out at 70%. Further, the survival at 96 h, 20 µM in data set [13] was found to be 52%.
For `CCCCCCCCCCCC1=C(O)C(=O)C(Cc2ccc(OC)cc2)=C(O)C1=O`, the Activity was 71.1% in data set [4], 80.2% in data set [8], 75.66% in data set [11] and “Non-Toxic” in data set [17]. Also, the negative logarithm of the IC50 (pIC50) in [5] is 5.50; in data set [12] it was 5.57. Further, the survival at 96 h in data set [6] (read-out: Activity) amounted to 70%. Also, in [10], the survival at 96 h, 160 µM was 70%. For the same compound, in data set [13], the survival at 96 h, 20 µM was determined as 52%.
In the case of `CCCCCCCCCCCC1=C(O)C(=O)C(CC)=C(O)C1=O`, the Activity in [4] is 80%; in data set [8], 80.2%; in data set [11], 75.66%; in data set [17] it was “Non-Toxic”. In addition, the figures for the negative-log IC50 (pIC50) in data set [5] and in [12] were 5.58 and 5.61, respectively. Further, the survival at 96 h in data set [6] (read-out: Activity) is 70%. For the same compound, the survival at 96 h, 160 µM in data set [10] is 70%. For the same compound, the survival at 96 h, 20 µM in [13] amounted to 52%.
Regarding `CCCCCCCCCCCC1=C(O)C(=O)C(Cc2ccc(C(C)C)cc2)=C(O)C1=O`, the Activity was 86% in data set [4], 87.2% in [8], 75.66% in data set [11] and “Non-Toxic” in [17]. The pIC50 in data set [5] and in data set [12] was 5.72 each time. The survival at 96 h in [6] (read-out: Activity) came out at 70%. The survival at 96 h, 160 µM in [10] was 70%. In [13], the survival at 96 h, 20 µM is 52%.
On to `CCCCCCCCCCCC1=C(O)C(=O)C(Cc2ccc(N(C)C)cc2)=C(O)C1=O`, for which the Activity in data set [4] is 71.1%; in [8], 75.1%; in data set [11], 75.66%; in data set [17] it was “Non-Toxic”. Besides, the pIC50 is 5.47 in data set [5] and 5.54 in [12]. Further, the survival at 96 h in data set [6] (read-out: Activity) is 70%. Besides, the survival at 96 h, 160 µM in data set [10] amounted to 70%. Moreover, in [13], the survival at 96 h, 20 µM is 52%.
Turning to `C#Cc1ccc(CC2=C(O)C(=O)C(CCCCCCCCCCC)=C(O)C2=O)cc1`, the Activity result in [1] is “Toxic”; in [2], “Toxic”; in data set [3], “Toxic”; in data set [4] it was 50.3%; in [7] it was “Toxic”; in [8], 52.1%. Further, the Activity result is “Toxic” in data set [9] and 51.33% in data set [11]. In addition, the pIC50 in data set [5] was 5.31; in data set [12], 5.33. The survival at 96 h in [6] (read-out: Survival) is over 90%.
Turning to `CCCCCCCCCCCC1=C(O)C(=O)C(Cc2ccccc2Cl)=C(O)C1=O`, the Activity result is “Toxic” in data set [1]; “Toxic” in data set [2]; “Toxic” in [3]; 50.3% in [4]; “Toxic” in data set [7]; 52.1% in [8]. Also, the figures for the Activity entry in [9] and in [11] were “Toxic” and 51.33%, respectively. For the same compound, the negative logarithm of the IC50 (pIC50) in data set [5] was 5.34; in data set [12], 5.26. The survival at 96 h in data set [6] (read-out: Survival) is over 90%.

Values taken from ChEMBL document CHEMBL5376016, “Synthesis of novel rapanone derivatives via organocatalytic reductive C-alkylation: biological evaluation of antioxidant properties, in vivo zebrafish embryo toxicity, and docking studies” (RSC Med Chem, 2024).
